Results on three compounds are retold here after article PMC4351130 (Nature structural & molecular biology, 2015).

The target of assay [1] is double δ-OR mutant Leu300^7.35Trp - Trp284^6.58Lys (human) (UniProt P41143).
The subject of a further assay is μ-OR. The following applies: cited from earlier work.
A further assay deals with δ-OR. The following applies: cited from earlier work.
The subject of a further assay is human δ-OR. Nature of the assay: δ-OR β-arrestin recruitment Tango assay. The assay is classed as cell-based. The following applies: normalized to DADLE, N = 3 in quadruplicate, Supplementary Fig. 5. The essentials:
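Modified Tango β-arrestin recruitment format at human δ-OR. Values are mean ± SEM from three independent experiments, each run in quadruplicate.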

For assay [2] the following is noted: co-administration with morphine; cited from earlier work.

Some results are limits rather than exact numbers.

Consider “DIPP-NH2, H-Dmt(1)-Tic(2)-Phe(3)-Phe(4)-NH2 (peptide)”, for which the fold decrease in affinity against the unmutated receptor in assay [1] was over 100 fold.

Turning to “H-Dmt(1)-Tic(2)-Phe(3)-Phe(4)-NH2 [DIPP-NH2]”, in the assay on μ-OR, the “Functional activity in guinea pig ileum assay” value is “μ-OR agonist”. In addition, the “Functional activity in mouse vas deferens assay” value in the assay with δ-OR was “δ-OR antagonist”. Also, in the assay on human δ-OR, the “Agonist activity at δ-OR, β-arrestin pathway” value is “weak partial agonist activity”.

For the compound `Oc1ccc2c3c1O[C@H]1c4[nH]c5ccccc5c4C[C@@]4(O)[C@@H](C2)N(CC2CC2)CC[C@]314` [naltrindole], the “Effect on development of morphine-induced tolerance and dependence” value in assay [2] is “prevent the development of morphine-induced tolerance and dependence”.
